In PubChem BioAssay:
Calls of active or inactive are those of the source.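 How the source made its calls, unless noted: active means viability at or below 10% of carrier control in both of two separate runs; inconclusive means viability at or below 10% in only one of the two runs; inactive means the rest.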

Key:
[1] = Her2 expression decrease, cell viability multiplex – SKBR3 breast tumor cells, AlphaScreen, ATP viability, primary screen (AID 461;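 active means Her2 level under about 52% in both replicate screens, with viability over 70% of control, limit read from the data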;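 on Her2 level: lower value means less Her2 protein in the cells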;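 on viability: percent of carrier control wells set as 100% viability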); conditions: SKBR3 Her2 protein level, 18-24 h, measured here: SKBR3 viability, ATP luminescence, at 10 µM
[2] = target: Receptor tyrosine-protein kinase erbB-2 (Homo sapiens) (UniProt P04626); test: as above; conditions: 18-24 h, at 10 µM, stronger effect = lower value
[3] = reduced viability of SK-BR-3 breast cancer cells – cell-based, 24 h, human, pilot screen (AID 572); conditions: SK-BR-3 viability, CellTiter-Glo luminescence, at 10 µM, stronger effect = lower value;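 further: compound exposure lasted between 18 and 24 h rather than exactly 24 h; 100% = carrier-treated control wells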
[4] = HUVEC growth inhibition – cell-based, human, primary screen (AID 575;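 active means viability at or below 30% in both replicate assays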;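 further: 100% = median of untreated cell wells with 0.1% DMSO on each plate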); conditions: HUVEC proliferation, CellTiter-Glo luminescence, 72 h; at 10 µM; stronger effect = lower value
Outline: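 Material: primary human umbilical vein endothelial cells / Schedule: 72 h exposure, 37 °C, 5% CO2, 30 min RT equilibration / Signal: ATP-based CellTiter-Glo luminescent read / Read-out basis: percent of median DMSO-control luminescence / Control set: 32 DMSO-only cell-control wells (high), 32 MePR drug-control wells (low) per plate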

[5] = H69AR cell proliferation blockers – human, duplicate replicates, primary screen (AID 580;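 active means viability at or under a set limit in both replicates, limit being median viability minus 3 SD, cut at about 48% in these data, passing the limit was not always enough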;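 further: 100% = mean luminescence of untreated wells and 0% = no signal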); conditions: H69AR lung tumor cells viability, ATP luminescence, 72 h; at 10 µM; stronger effect = lower value
[6] = MRP1 drug-resistance reversers in H69AR cells – cell-based, doxorubicin co-treatment, pilot screen (AID 601;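 active means viability loss from added drug above about 55%, and viability with drug at most 40%, in both replicates, limit read from the data, passing the limit was not always enough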); conditions: CellTiter-Glo, 72 h, at 10 µM; for differential viability (reversal): stronger effect = higher value
[7] = yeast transport mutant growth inhibition pilot in 384-well plates, post-Golgi transport modulator project (AID 636; in the data active means inhibition above about 31%); conditions: absorbance 615 nm, about 18 h, stronger effect = higher value
[8] = growth suppression of yeast trafficking mutant, preliminary HTS, modulators of trafficking downstream of Golgi apparatus project, 1536-format plate, OD 615 nm (AID 637; in the data active means inhibition above about 30%); conditions: yeast transport mutant growth, absorbance 615 nm, 18 h; stronger effect = higher value
[9] = H69AR cells + 2 uM doxorubicin, measured here: viability with 2 uM doxorubicin, stronger effect = lower value
[10] = H69AR cells, compound alone cytotoxicity

Chain of Receptor tyrosine-protein kinase erbB-2 (Homo sapiens) (P04626 whole entry, looked up): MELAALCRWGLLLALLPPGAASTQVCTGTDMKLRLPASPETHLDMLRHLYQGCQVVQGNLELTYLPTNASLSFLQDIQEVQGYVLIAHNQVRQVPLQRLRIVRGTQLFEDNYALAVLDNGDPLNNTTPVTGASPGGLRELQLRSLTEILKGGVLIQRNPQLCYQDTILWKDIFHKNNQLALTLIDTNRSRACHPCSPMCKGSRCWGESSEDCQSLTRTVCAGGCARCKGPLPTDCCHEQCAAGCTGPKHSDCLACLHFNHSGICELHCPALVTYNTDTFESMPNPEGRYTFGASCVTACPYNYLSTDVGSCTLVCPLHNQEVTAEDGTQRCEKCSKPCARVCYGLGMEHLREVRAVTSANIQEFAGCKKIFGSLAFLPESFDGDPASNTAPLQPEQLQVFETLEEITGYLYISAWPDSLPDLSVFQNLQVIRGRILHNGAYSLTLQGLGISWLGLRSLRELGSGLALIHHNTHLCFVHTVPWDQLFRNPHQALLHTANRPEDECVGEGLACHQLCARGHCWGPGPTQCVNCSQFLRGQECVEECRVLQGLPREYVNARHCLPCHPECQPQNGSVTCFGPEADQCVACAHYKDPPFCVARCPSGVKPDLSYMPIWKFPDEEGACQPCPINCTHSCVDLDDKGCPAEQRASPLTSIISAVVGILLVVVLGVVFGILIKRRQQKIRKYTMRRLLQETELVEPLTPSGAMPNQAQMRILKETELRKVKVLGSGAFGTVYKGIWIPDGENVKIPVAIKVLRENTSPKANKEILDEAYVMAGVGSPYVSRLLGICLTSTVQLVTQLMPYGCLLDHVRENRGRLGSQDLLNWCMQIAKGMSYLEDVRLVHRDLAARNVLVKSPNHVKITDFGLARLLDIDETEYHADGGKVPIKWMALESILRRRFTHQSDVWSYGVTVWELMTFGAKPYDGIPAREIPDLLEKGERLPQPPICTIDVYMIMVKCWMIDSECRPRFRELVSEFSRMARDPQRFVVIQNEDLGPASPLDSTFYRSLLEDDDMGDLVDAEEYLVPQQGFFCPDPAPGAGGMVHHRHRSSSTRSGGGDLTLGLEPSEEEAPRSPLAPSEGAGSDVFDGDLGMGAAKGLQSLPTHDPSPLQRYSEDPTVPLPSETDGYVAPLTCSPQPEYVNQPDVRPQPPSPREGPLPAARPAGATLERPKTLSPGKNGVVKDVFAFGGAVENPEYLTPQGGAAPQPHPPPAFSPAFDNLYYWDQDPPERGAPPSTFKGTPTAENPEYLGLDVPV

Structure (SMILES)	viability [1]	Her2 level [2]	viability [3]	viability [4]	viability [5]	differential viability (reversal) ([6]; H69AR cells + 2 uM doxorubicin)	viability [6, 9]	viability [6, 10]	inhibition [7]	inhibition [8]
CCOC(=O)C1CCCN(C(=O)c2ccc(CS(=O)(=O)Cc3ccccc3C)o2)C1 (stereo not given)	94.5%	97.5% (inactive)	94.5% (inactive)	84.4% (inactive)	96.2% (inactive)	9.89% (inactive)	86.3%	96.2%	-0.39% (inactive)	-8.23% (inactive)
Nc1c(C2=NCCO2)nnn1Cc1ccccc1	118%	95.5% (inactive)	118% (inactive)	94% (inactive)	87.3% (inactive)	0.315% (inactive)	87%	87.3%	-3.42% (inactive)	3.28% (inactive)
CC1(C)CC(=O)C(CC2=C(O)CC(C)(C)CC2=O)=C(O)C1	95%	91% (inactive)	95% (inactive)	94.4% (inactive)	102% (inactive)	10.5% (inactive)	91.8%	102%	-3.68% (inactive)	-4% (inactive)
CCCN1C2=C(C(=O)CCC2)C(c2ccc(O)c(Br)c2)C2=C1CCCC2=O	96%	85.5% (inactive)	96% (inactive)	96.8% (inactive)	91.8% (inactive)	-1.01% (inactive)	92.8%	91.8%	-7.11% (inactive)	2% (inactive)
N#CCSc1nc(-c2ccccc2)cs1	86.5%	98.5% (inactive)	86.5% (inactive)	109% (inactive)	98% (inactive)	-0.97% (inactive)	98.9%	98%	-1.71% (inactive)	2.58% (inactive)
Cn1cc(CN2CCc3ccccc3C2)c2ccccc21	80.5%	82% (inactive)	80.5% (inactive)	90.4% (inactive)	75.6% (inactive)	-8.43% (inactive)	84.1%	75.6%	-5.58% (inactive)	3.93% (inactive)
Cc1ccc(Nc2cc(-n3nc(C)cc3C)ncn2)cc1	96.5%	97% (inactive)	96.5% (inactive)	70.7% (inactive)	74.8% (inactive)	-7.74% (inactive)	82.6%	74.8%	-0.26% (inactive)	-1.97% (inactive)
O=C1CC(c2ccc(Cl)cc2)n2nc(N3C(=O)c4ccccc4C3=O)nc2N1 (stereo not given)	106%	93% (inactive)	106% (inactive)	95.5% (inactive)	91.8% (inactive)	-2.29% (inactive)	94.1%	91.8%	-3.16% (inactive)	4.59% (inactive)
CCOc1ccccc1NC(=O)C1CCCN(C(=O)NCc2ccccc2)C1 (stereo not given)	102%	89.5% (inactive)	102% (inactive)	96.8% (inactive)	100% (inactive)	3.45% (inactive)	96.6%	100%	-2.13% (inactive)	4.26% (inactive)
CCOC(=O)C1=C(C)Nc2ncnn2C1c1ccccc1F (stereo not given)	94%	110% (inactive)	94% (inactive)	116% (inactive)	95.6% (inactive)	-5% (inactive)	101%	95.6%	-0.92% (inactive)	-1.29% (inactive)
Cc1oc(-c2ccccc2)cc1C(N)=O	103%	78.5% (inactive)	103% (inactive)	92.3% (inactive)	100% (inactive)	20% (inactive)	80.3%	100%	-0.79% (inactive)	-2.9% (inactive)
O=C(c1cccnc1NCc1ccccc1)N1CCOCC1	77.5%	126% (inactive)	77.5% (inactive)	86.4% (inactive)	93.8% (inactive)	0.76% (inactive)	93%	93.8%	1.08% (inactive)	23.2% (inactive)
Cc1cc(NC(=O)Cn2cnc3c2c(=O)n(C)c(=O)n3C)n(-c2ccccc2)n1	116%	93% (inactive)	116% (inactive)	117% (inactive)	108% (inactive)	8.22% (inactive)	99.3%	108%	-7.97% (inactive)	0.83% (inactive)
O=C(CSc1nnc(Cn2cnc3ccccc32)o1)c1ccccc1	124%	86.5% (inactive)	124% (inactive)	61.8% (inactive)	73.3% (inactive)	-9.91% (inactive)	83.2%	73.3%	-6.84% (inactive)	3.49% (inactive)
CC(C)(C)C(=O)CCN1C(=O)C2(OCCO2)c2ccccc21	104%	106% (inactive)	104% (inactive)	83.9% (inactive)	103% (inactive)	9.06% (inactive)	94.1%	103%	-1.82% (inactive)	-2.3% (inactive)
CC1CCCCC1NC(=O)C1CCN(C(=O)NC2CCCCC2)CC1 (stereo not given)	94.5%	108% (inactive)	94.5% (inactive)	90.8% (inactive)	102% (inactive)	6.41% (inactive)	95.3%	102%	-0.78% (inactive)	0.17% (inactive)

Structure (SMILES)	viability [1]	Her2 level [2]	viability [3]	viability [4]	viability [5]	differential viability (reversal) ([6]; H69AR cells + 2 uM doxorubicin)	viability [6, 9]	viability [6, 10]	inhibition [7]	inhibition [8]
CCCC(=O)Nc1cc(C)c(NC(=O)c2ccccn2)cn1	90.5%	92.5% (inactive)	90.5% (inactive)	92.2% (inactive)	99.4% (inactive)	9.38% (inactive)	90.1%	99.4%	-5.06% (inactive)	-0.32% (inactive)
Nc1nc(C2C(=O)CCCC2=O)cs1	97.5%	99.5% (inactive)	97.5% (inactive)	102% (inactive)	103% (inactive)	5.64% (inactive)	97.6%	103%	-2.89% (inactive)	4.1% (inactive)
COc1ccc(NC(=O)CN2CCCCC2)cc1	108%	108% (inactive)	108% (inactive)	90.2% (inactive)	88.2% (inactive)	5.94% (inactive)	82.3%	88.2%	-5.58% (inactive)	-10% (inactive)
O=C(Nc1nc2c(s1)CCc1ccccc1-2)c1cccs1	102%	74% (inactive)	102% (inactive)	72.2% (inactive)	82.9% (inactive)	-4.96% (inactive)	87.9%	82.9%	-3.33% (inactive)	8.41% (inactive)
CCC(Sc1nc2sc(C(=O)OC)c(C)c2c(=O)n1N)C(=O)NCC1CCCO1 (stereo not given)	102%	88% (inactive)	102% (inactive)	94.2% (inactive)	82.2% (inactive)	-5.51% (inactive)	87.7%	82.2%	-6.49% (inactive)	-1.27% (inactive)
Cc1sc2nc(CN3CCN(S(=O)(=O)c4cccc5nonc45)CC3)[nH]c(=O)c2c1C	102%	93.5% (inactive)	102% (inactive)	66.4% (inactive)	87.9% (inactive)	9.52% (inactive)	78.4%	87.9%	-6.05% (inactive)	0.5% (inactive)
CCOC(=O)/C=C1\SCC(=O)N1Cc1ccc(Br)cc1	112%	94% (inactive)	112% (inactive)	79.5% (inactive)	97.3% (inactive)	3.96% (inactive)	93.3%	97.3%	-7.67% (inactive)	4.13% (inactive)
CCN1CCN(C(=O)c2ccc3c(=O)n(C4CCCC4)c(=S)[nH]c3c2)CC1	85.5%	108% (inactive)	85.5% (inactive)	82.9% (inactive)	84.7% (inactive)	9.82% (inactive)	74.8%	84.7%	7.37% (inactive)	19.5% (inactive)
C=CCOC(=O)C(C#N)c1nc2ccccc2nc1N1CCN(Cc2ccccc2)CC1 (stereo not given)	94%	79% (inactive)	94% (inactive)	77.7% (inactive)	84.1% (inactive)	-9.45% (inactive)	93.6%	84.1%	-4.53% (inactive)	2.3% (inactive)
CC1CN(S(=O)(=O)c2cccc(C(=O)OCc3cc(=O)oc4cc(O)ccc34)c2)CC(C)O1 (stereo not given)	80.5%	87% (inactive)	80.5% (inactive)	61.1% (inactive)	78.2% (inactive)	16.1% (inactive)	62.1%	78.2%	-6% (inactive)	-4.43% (inactive)
COc1ccccc1N1CCN(C(=O)C2CCCO2)CC1 (stereo not given)	98.5%	92.5% (inactive)	98.5% (inactive)	90% (inactive)	97.5% (inactive)	-0.265% (inactive)	97.8%	97.5%	-1.69% (inactive)	1.8% (inactive)
CC(=O)N1CCN(C(C)=O)C1c1ccccc1	93.5%	136% (inactive)	93.5% (inactive)	77.9% (inactive)	91.4% (inactive)	2.34% (inactive)	89.1%	91.4%	3.46% (inactive)	-7% (inactive)
O=C(CN1C(=O)c2ccccc2C1=O)Nc1ccccc1C(=O)N1CCCC1	83%	90.5% (inactive)	83% (inactive)	96% (inactive)	109% (inactive)	19.7% (inactive)	89%	109%	-3.78% (inactive)	1.59% (inactive)
COc1ccc(-c2noc(-c3cc(Cl)ccc3Cl)n2)cc1OC	122%	78% (inactive)	122% (inactive)	94.9% (inactive)	107% (inactive)	18.4% (inactive)	88.1%	107%	-2.67% (inactive)	-4.52% (inactive)
COc1cc(CN2CCN(C(=O)CC(C)C)CC2)cc(OC)c1O	114%	93.5% (inactive)	114% (inactive)	103% (inactive)	102% (inactive)	5.74% (inactive)	96.8%	102%	-1.04% (inactive)	-4.6% (inactive)
